The source made the active and inactive calls. The calls are words filed in the database; no cut-off is given here.
Key:
[1] = Relative resistance, ratio of IC50 for inhibition of beta3 Tubulin (unknown origin) expressed in human HeLa cell line assessed as inhibition of cell proliferation to IC50 antiproliferative activity against human HeLa cells
HeLa = experiment: Antiproliferative activity against human HeLa cells assessed as decrease in cell growth measured after 48 hrs by SRB method; type: functional, cell-based
[2] = Relative resistance, ratio of IC50 for antiproliferative activity against human SK-OV-3 MDR-1-6/6 cells expressing Pgp to IC50 antiproliferative activity against human SK-OV-3 cells; type: functional
MDA-MB-435 [3] = experiment: Antiproliferative activity against human MDA-MB-435 cell line assessed as inhibition of cell proliferation measured after 48 hrs by SRB assay; type: functional, cell-based; settings: MDA-MB-435, 48 h
Summary of the method: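 MDA-MB-435 melanoma cells were assessed by sulforhodamine B assay. IC50 is the mean ± SD of at least three independent experiments, each run in triplicate.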

[4] = Induction of microtubule depolymerisation in rat A-10 cell line measured after 18 hrs by indirect immunofluorescence method; settings: a10
Summary of the method: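 Rat A-10 cells, chosen because they arrest in interphase without significant mitotic accumulation, were exposed to compounds for 18 h. Cellular microtubules were then visualized by indirect immunofluorescence. EC50 values come from at least three independent experiments.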

[5] = Antiproliferative activity against human SK-OV-3 MDR-1-6/6 cells expressing Pgp assessed as decrease in cell growth measured after 48 hrs by SRB method; type: functional; settings: SK-OV-3, 48 h
SK-OV-3 = experiment: Antiproliferative activity against human SK-OV-3 cells assessed as decrease in cell growth measured after 48 hrs by SRB method; type: functional, cell-based; settings: SK-OV-3, 48 h
U-251 = experiment: Cytotoxicity against human U251 cell line assessed as inhibition of cell growth after 48 hrs by SRB assay; type: functional, cell-based; settings: U-251, 48 h
Bos taurus [6] = species: Bos taurus; experiment: Inhibition of [3H]colchicine binding to bovine tubulin at 5 uM measured after 10 mins by scintillation counting
Summary of the method: (§1)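 Purified bovine brain tubulin at 1.0 µM was mixed with 5.0 µM [3H]colchicine and inhibitor, plus components that stabilize colchicine binding, in 5% DMSO; tubulin was added last, on ice. Binding ran 10 min at 37 °C and was stopped with ice water. Mixtures were filtered through stacked DEAE-cellulose filters, and bound radiolabel was measured by scintillation counting.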

Bos taurus [7] = species: Bos taurus; experiment: Inhibition of [3H]colchicine binding to bovine tubulin at 1 uM measured after 10 mins by scintillation counting; summary of the method: as §1
[8] = Inhibition of bovine tubulin polymerization assessed as reduction in extent of assembly preincubated for 15 mins followed by addition of reaction mixture measured after 20 mins by turbidimetric assay; design: species or system Bos taurus
Summary of the method: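 After chilling, GTP was added (0.4 mM final). Turbidity at 350 nm was read after a jump from 0 °C to 30 °C.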

MDA-MB-435 [9] = experiment: Antiproliferative activity against human MDA-MB-435 cell line assessed as inhibition of cell proliferation at 10 uM measured after 48 hrs by SRB assay; type: functional
A10 [10] = experiment: Induction of microtubule depolymerisation in rat A-10 cell line at 40 uM measured after 18 hrs by indirect immunofluorescence method
A10 [11] = experiment: Potency index, ratio of CA-4 IC50 to test compound IC50 for induction of microtubule depolymerisation in rat A-10 cell line measured after 18 hrs by indirect immunofluorescence method

Row | IC50 (HeLa) [nM] | IC50 (MDA-MB-435 [3]) [nM] | EC50 [4] [nM] | IC50 (SK-OV-3) [nM] | inhibition (Bos taurus [6]) [%] | inhibition (Bos taurus [7]) [%] | IC50 [8] [nM] | SMILES | Ratio IC50 [1] | Ratio IC50 [2] | IC50 [5] [nM] | IC50 (U-251) [nM] | inhibition at 10 µM (MDA-MB-435 [9]) [%] | Activity (A10 [10]) | Ratio IC50 (A10 [11])
1 | 1200 | 820 | 3700 | 1200 |  |  |  | COc1cccc2c(N(C)c3nc(C)nc4c3CCC4)cccc12 | 0.7 | 1.1 | 1300 | 38.9 |  |  | 
2 |  |  | 26 |  | 92 | 70 | 1600 | COc1ccc(N(C)c2nc(C)nc3c2CCC3)cc1 |  |  | 16.4 |  |  |  | 
3 |  |  |  |  |  |  |  | COc1ccc(Nc2nc(C)nc3c2CC(C)C3)cc1 (stereo unspecified) |  |  |  |  | 7 | inactive | 3
